Screening data deposited in PubChem BioAssay by The Scripps Research Institute Molecular Screening Center.
Hits are enriched below; roughly 2.8% of the tested compounds scored in any of these assays.
PAFAH2 inh: PAFAH2 enzyme inhibitors, primary screen, biochemical, fluorescence polarization, human. recombinant PAFAH2, FP-rhodamine activity probe. inhibition, % at 3.39 µM. Platelet-activating factor acetylhydrolase 2, cytoplasmic (Homo sapiens), Q99487. actives 0.99% (n = 340,000). AID 492956, 2010;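 active = inhibition above the mean over all tested compounds plus 3 SD, cut at about 30% in these data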;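 note: inhibitors block probe labeling of enzyme so polarization drops; 0% = enzyme with DMSO and 100% = wells lacking PAFAH2 protein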
PAFAH1B3 inh: PAFAH1B3 enzyme inhibitors, primary screen, biochemical, fluorescence polarization, human; recombinant PAFAH1B3, FP-rhodamine probe; inhibition, % at 3.39 µM; AID 492972, 2010; actives 0.28% (n = 340,000); Platelet-activating factor acetylhydrolase IB subunit alpha1 (Homo sapiens), Q15102;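 active = inhibition above the screen-wide average of all tested compounds plus 3 SD, cut at about 25% in these data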;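 note: 0% = enzyme with DMSO only and 100% = wells lacking PAFAH1B3 protein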
Target sequence (Q15102 whole entry, looked up): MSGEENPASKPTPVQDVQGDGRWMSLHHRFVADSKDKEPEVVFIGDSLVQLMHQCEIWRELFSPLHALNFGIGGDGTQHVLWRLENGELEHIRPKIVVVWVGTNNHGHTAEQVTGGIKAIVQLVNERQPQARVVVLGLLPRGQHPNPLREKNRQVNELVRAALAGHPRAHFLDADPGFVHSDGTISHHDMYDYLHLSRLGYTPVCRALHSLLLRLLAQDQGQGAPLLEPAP
HTRA1 inhibitor: HTRA1 serine protease inhibitors, primary screen, biochemical, fluorescence polarization, HTS; recombinant HTRA1, FP-rhodamine activity-based probe; Q92743; inhibition, % at 5.96 µM; actives 0.5% (n = 340,000); in the data active = inhibition above about 36%;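 note: 0% = enzyme with DMSO and 100% = wells lacking enzyme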
Target sequence (Q92743 whole entry, looked up): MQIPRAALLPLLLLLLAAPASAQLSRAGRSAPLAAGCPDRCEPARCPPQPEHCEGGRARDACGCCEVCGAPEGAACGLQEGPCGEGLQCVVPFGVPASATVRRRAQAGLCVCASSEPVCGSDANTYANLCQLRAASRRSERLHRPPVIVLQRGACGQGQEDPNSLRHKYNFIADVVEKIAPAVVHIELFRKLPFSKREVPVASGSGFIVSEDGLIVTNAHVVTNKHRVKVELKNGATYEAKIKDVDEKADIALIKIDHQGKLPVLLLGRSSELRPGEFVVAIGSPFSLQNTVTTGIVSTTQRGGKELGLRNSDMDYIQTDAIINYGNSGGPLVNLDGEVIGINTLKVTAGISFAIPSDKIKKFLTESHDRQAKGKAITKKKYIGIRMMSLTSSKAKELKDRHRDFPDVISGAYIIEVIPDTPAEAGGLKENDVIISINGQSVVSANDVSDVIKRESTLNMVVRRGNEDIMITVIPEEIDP
mABHD4 FP: ABHD4 inhibitors, primary screen, biochemical, fluorescence polarization, mouse; (Lyso)-N-acylphosphatidylethanolamine lipase (Mus musculus), Q8VD66; purified mABHD4, FP-Rh probe fluorescence polarization; inhibition, % at 8.92 µM; actives 0.54% (n = 370,000); AID 720543, 2013;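 active = inhibition exceeding the mean over every tested compound plus 3 SD, cut at about 30% in these data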;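 note: 0% = plate median of compound wells and 100% = S159A mutant with DMSO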
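Test system: mABHD4 protein | Buffer or medium: HEPES pH 7.0 buffer, 150 mM NaCl, 0.01% Pluronic F-127 | Probe or stimulus: FP-Rh fluorescent activity-based probe, added after compound pre-incubation | Timing: Pre-incubation 45 min, probe exposure 60 min, at 25 °C | Technique: Fluorescence polarization, excitation 525 nm, emission 598 nm, BODIPY TMR filters | Repeats: Single well per compound (singlicate)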
PAFAH1B2 FP inh: PAFAH1B2 enzyme inhibitors, primary screen, biochemical, fluorescence polarization, human. Platelet-activating factor acetylhydrolase IB subunit alpha2 (Homo sapiens), P68402. recombinant PAFAH1B2, FP-rhodamine activity probe. inhibition, % at 3.39 µM. actives 1.2% (n = 340,000). AID 492953, 2010;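 active = inhibition above the mean of all tested compounds plus 3 SD, cut at about 24% in these data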;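 note: 0% = enzyme with DMSO and 100% = wells lacking PAFAH1B2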
pPAFAH inh: pPAFAH enzyme inhibitors, primary screen, biochemical, fluorescence polarization, human; Platelet-activating factor acetylhydrolase (Homo sapiens), Q13093; recombinant pPAFAH, FP-rhodamine probe fluorescence polarization; inhibition, % at 3.39 µM; actives 1.5% (n = 330,000); AID 463082, 2010;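 active = inhibition above the mean inhibition across the screen plus 3 SD, cut at about 25% in these data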;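 note: inhibitors block binding of the rhodamine activity-based probe so polarization drops; 0% = enzyme with DMSO and 100% = wells lacking pPAFAH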
* marks the source's active call; other numbers are inactive results; . = no result shown.

SMILES | PAFAH2 inh | PAFAH1B3 inh | HTRA1 inhibitor | mABHD4 FP | PAFAH1B2 FP inh | pPAFAH inh
COc1ccc(NS(=O)(=O)c2ccc(N3CCOCC3)c(NC(=O)c3cccc(F)c3)c2)cc1 | 6.9 | 5.2 | -11.2 | 0.3 | -4.7 | 32.8*
Cc1ccc(S(=O)(=O)N2CCC(=O)N(CCOCc3ccc(C(F)(F)F)cc3)CC2)cc1 | 8.3 | 6.6 | -9.7 | -8.2 | 16.1 | 30.5*
CCCC[C@@H]1C(=O)N2N=Cc3ccccc3[C@H]2N2N=Cc3ccccc3[C@@H]12 | . | . | . | -4.6 | . | .
CCOC(=O)c1c(N)sc2c1CCC1C(=O)N(C3CCCCC3)C(=O)C21 (configuration not stated) | 11.5 | 2.4 | -2.8 | 19.0 | 4.3 | 34.1*
O=C1c2ccccc2C(=O)N1/N=C/c1ccc(O)c(O)c1O | 25.2 | 17.6 | 44.1* | . | 3.8 | .
CC(C)(C)[C@H]1COC(=O)[C@@H](Cc2ccc(F)cc2)C/C=C\C[C@@H](CC(=O)N[C@@H](CO)Cc2ccccc2)C(=O)N1 | 0.1 | -1.9 | -8.0 | -4.2 | 33.8* | -0.4
CCc1c(Cc2cccc(F)c2)ncn1CCc1ccccc1OC | . | . | . | 5.1 | . | .
O=C(NCCCN1CCOCC1)c1cccc(NS(=O)(=O)c2ccc(Br)cc2)c1 | 0.7 | 0.2 | 3.8 | -0.7 | 24.5* | -0.1
O=C(Nc1cccc(C(F)(F)F)c1)Oc1ccc(Cl)c2cccnc12 | 1.1 | 10.0 | 45.8* | -34.6 | 6.1 | -13.6
COCC(=O)N(Cc1ccccc1)c1ccccc1C(=O)Nc1cc(OC)ccc1OC | . | . | . | -5.5 | . | .
O=C(COC(=O)c1ccccc1Cl)NC1CCCCCC1 | 79.1* | 6.0 | -4.1 | -1.6 | 4.7 | 31.1*
CC(C)C[C@@H]1COc2cc(Br)ccc2S(=O)(=O)N1Cc1cn(Cc2ccc(C(F)(F)F)cc2)nn1 | . | . | . | 4.6 | . | .
O=C(CNC(c1ccccc1)c1ccccc1)Nc1ccccc1-c1ccccc1 | -4.3 | 3.9 | -49.1 | -30.1 | -1.1 | -6.4
Cc1ccc(C(=O)O)cc1NC(=O)CSc1nnc(-c2ccccc2F)n1C1CCCCC1 | 6.5 | 9.2 | 2.4 | -2.1 | 26.0* | 2.5
O=C(NCC(c1ccccc1)c1ccccc1)[C@H](Cc1c[nH]c2ccccc12)NC1(C(=O)NC2CCCCC2)CCCC1 | . | . | . | -2.1 | . | .
CCC1C/C(=C/c2ccco2)C(=O)/C(=C/c2ccco2)C1 (configuration not stated) | . | . | . | . | . | 36.7*
CCOC(=O)C1CCCN(C(=O)Cc2c(C(=O)O)[nH]c3ccccc23)C1 (configuration not stated) | 4.7 | 8.2 | 2.8 | 0.7 | 33.8* | 9.1
COc1ccc(/C=C2\Oc3cc(OC(=O)N4CCOCC4)ccc3C2=O)cc1 | 11.6 | 6.9 | 6.8 | 6.9 | 4.8 | 27.0*
O=C(NC(=S)Nc1ccccc1[N+](=O)[O-])c1ccco1 | 0.9 | 3.9 | 2.5 | 3.3 | 6.7 | 0.0
O=S(=O)(c1ccc(Cl)s1)N1CCCCC1 | 1.5 | 2.8 | 1.1 | -3.0 | 10.9 | 0.3
CC1(C)CC(=O)C(C=Nc2ccncc2)=C(O)C1 | 0.8 | 8.4 | 4.8 | 3.7 | 2.3 | 2.1
O=C(NCCSCc1ccc(Cl)cc1)c1cccs1 | 0.8 | 11.9 | -15.0 | -2.2 | 24.5* | 8.1
Cc1ccc(-c2nc(CSCC(=O)N3CCN(c4ccccn4)CC3)c(C)o2)cc1 | 2.9 | 2.8 | -6.0 | 3.4 | 24.6* | -0.3
O=C(c1cc(S(=O)(=O)N2CCN(c3ccccc3)CC2)ccc1Cl)N1CCCCCCC1 | -0.5 | 0.1 | -11.2 | 6.0 | 6.2 | 31.5*
CN(CC(=O)Nc1ccc(F)c(F)c1F)C(=O)c1cc(S(=O)(=O)N(C)C)ccc1N1CCCC1 | 1.8 | -1.5 | -0.9 | 6.3 | 0.7 | .
SMILES | PAFAH2 inh | PAFAH1B3 inh | HTRA1 inhibitor | mABHD4 FP | PAFAH1B2 FP inh | pPAFAH inh
COc1cc(CNc2ccc(N3CCOCC3)cc2)cc(Br)c1OC | 5.2 | 6.4 | 28.3 | 12.7 | 1.0 | 9.9
COc1ccc(-n2c(C)cc(/C=C3\C(=O)NN(c4ccccc4)C3=O)c2C)cc1 | 19.7 | -2.7 | 1.4 | -0.7 | 9.2 | 10.7
COc1cc2cc(C(C)(C)O)oc(=O)c2cc1OC | -13.3 | 8.9 | 1.5 | 4.7 | 10.8 | 32.8*
COC(=O)[C@]12CCCCC=C1N(Cc1ccc(OC)cc1)C(=O)[C@@H]2CC(=O)N1CCN(C(=O)C2CC2)CC1 | . | . | . | 0.0 | . | .
COc1ccccc1NC(=O)C(=O)NNS(=O)(=O)c1ccc2ccccc2c1 | -1.2 | 11.2 | -9.5 | 2.1 | 33.7* | 6.9
CCCn1c(/C=C/c2ccco2)nc2ccccc21 | 18.1 | 8.4 | 17.8 | 2.6 | 6.6 | 24.9*
O=C(CSc1nc2ccccc2nc1N1CCCCC1)N1CCN(C(c2ccccc2)c2ccc(Cl)cc2)CC1 (configuration not stated) | . | . | . | -7.0 | . | .
C[C@@H]1CN([C@@H](C)CO)C(=O)c2cccc(NC(=O)Nc3cccc4ccccc34)c2O[C@H]1CN(C)S(=O)(=O)c1ccc2c(c1)OCCO2 | . | . | . | -16.8 | . | .
CC(=O)NC(c1ccco1)c1ccc2cccnc2c1O (configuration not stated) | 3.8 | 1.2 | 19.1 | . | 7.5 | 4.0
N#Cc1ccccc1NCCCN1CCC(C(O)(c2ccccc2)c2ccccc2)CC1 | . | . | . | -1.5 | . | .
CN(C)S(=O)(=O)c1cc(NC(=O)COC(=O)CC2CC3CCC2C3)ccc1Cl (configuration not stated) | 77.0* | 0.8 | -28.1 | -1.8 | 5.6 | 26.3*
Cc1ccc(S(=O)(=O)N2CCCC(C(=O)NCCN3CCC(Cc4ccccc4)CC3)C2)cc1 (configuration not stated) | . | . | . | 2.1 | . | .
Cc1ccc(-c2csc(NCCn3c(C)nc4cc(C(F)(F)F)ccc43)n2)cc1 | 1.4 | 5.2 | -4.8 | -4.9 | 36.7* | 4.0
O=C(NCC(c1ccccc1)c1ccccc1)[C@H](Cc1ccccc1)NC1(C(=O)NC2CCCCC2)CCC1 | . | . | . | -0.9 | . | .
O=C(NCc1ccccc1Cl)O[C@H]1CC[C@@]23CCCN2C(=O)CCC[C@H]3C1 | . | . | . | 1.4 | . | .
CN1Cc2c(N3CCOCC3)nc3sc(C(=O)c4ccc(Br)cc4)c(N)c3c2CC1(C)C | . | . | . | 15.1 | . | 30.3*
O=C(N[C@@H](Cc1ccccc1)C(=O)N1CCN(S(=O)(=O)c2ccc(F)cc2)CC1)c1ccco1 | 3.3 | 12.2 | 4.2 | 3.7 | 24.4* | .
